# This is a sample that favours compounds with a hit; in the whole collection about 2.4% have one here.
# SR-BI DiI-HDL act: SR-BI HDL lipid transfer activation; CHO ldlA[mSR-BI] cells, DiI-HDL uptake fluorescence, 3 h; 100 = double the neutral-control signal; activation, % at 12.5 µM; 0.096% of 320,000 active; AID 504775;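 active = mean replicate activation of at least 60% and every replicate at or above 60%; inconclusive = mean or all-replicate condition met, but not both; inactive = mean below 60% and not all replicates reaching 60%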;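 note: 0% = median plate neutral-control signal and 100% = twice that signal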
#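 Assay system: LDL receptor-deficient CHO ldlA cells overexpressing murine SR-BI / Medium: BSA-supplemented, HEPES-buffered Ham's F12, pH 7.4 / Probe or stimulus: DiI-labelled HDL at 10 µg/mL final / Timing: compound with DiI-HDL co-incubation, 3 h at 37 °C / Technique: bottom-read cell fluorescence after medium removal, ex 550/em 595 nm / Measure: HDL uptake via cellular fluorescence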
# MIN6 prolif: inducers of beta-cell replication in MIN6 cells | MIN6 cells proliferation, ATPlite luminescence, 48 h; cells starved in 0.2% serum; 100% = growth in 10% serum | proliferation, % at 10 µM | 0.29% of 330,000 active | AID 2380;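 active = compounds whose signal lies at least 3.5 SD above the mean of all wells on their plate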;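 note: 0% = DMSO-treated cells in low-serum medium and 100% = 10% serum control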
# SR-BI DiI inh: inhibitors of mouse SR-BI mediated HDL lipid uptake; Q61009; ldlA[mSR-BI] CHO cells, DiI-HDL uptake fluorescence, 3 h; inhibition, % at 12.5 µM; 0.96% of 320,000 active; AID 488896;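 active = mean replicate inhibition of at least 70% and a set share of replicates each scoring 70 or more; inconclusive = meets just one of the two criteria; inactive = fails both criteria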;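 note: 0% = median of neutral control wells and 100% = median of positive control wells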
# Target sequence (Q61009 whole entry, looked up): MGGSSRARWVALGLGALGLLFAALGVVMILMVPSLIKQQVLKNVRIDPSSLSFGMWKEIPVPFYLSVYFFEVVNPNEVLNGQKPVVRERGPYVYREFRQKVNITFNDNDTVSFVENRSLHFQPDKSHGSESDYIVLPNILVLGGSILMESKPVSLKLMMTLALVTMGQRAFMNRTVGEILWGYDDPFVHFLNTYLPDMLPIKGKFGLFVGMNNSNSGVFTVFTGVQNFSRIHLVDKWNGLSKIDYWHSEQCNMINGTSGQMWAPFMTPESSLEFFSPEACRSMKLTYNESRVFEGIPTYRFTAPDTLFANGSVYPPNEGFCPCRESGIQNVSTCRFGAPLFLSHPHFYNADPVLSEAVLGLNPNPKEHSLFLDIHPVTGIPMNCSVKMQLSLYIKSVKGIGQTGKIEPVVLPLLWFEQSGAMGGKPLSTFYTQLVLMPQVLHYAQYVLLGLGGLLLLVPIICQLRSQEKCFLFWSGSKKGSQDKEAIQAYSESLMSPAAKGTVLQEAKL
# HTR2A ag: activates the mouse 5-HT2A serotonin receptor | CHO-K1 mHTR2A beta-arrestin complementation, luminescence; percent of 30 µM serotonin response | P35363 | 0.66% of 360,000 active | activation, % at 7.6 µM | AID 624169;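 active = activation above a run cutoff, the mean activation of all tested compounds plus 3 SD, cut at about 14% in these data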;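 note: 0% = plate median of compound wells and 100% = 30 µM serotonin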
# Calb FLC: affects C. albicans growth with fluconazole; C. albicans CaCi-2 + fluconazole, Alamar Blue growth, 48 h; growth inhibition, % (test concentration not listed); 0.57% of 300,000 active; AID 1979;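 active = growth inhibition above about 58% in most replicates, limit read from the data, passing the limit was not always enough; inconclusive = exactly half the replicates above a set limit; inactive = most replicates below a set limit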;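 note: all wells also contain fluconazole at 8 µg/ml as a sub-toxic cotreatment; 0% = median of DMSO wells and 100% = median of geldanamycin control wells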
# Insulin prom up: MIN6 insulin promoter up-regulation; MIN6 insulin promoter-GFP reporter, high-content imaging; stronger effect = higher value; z-score at 5 µM; 0.3% of 190,000 active; AID 1625;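 active = z-score above 3 at 5 µM with at least 500 cells counted in the well; inconclusive = wells under 500 cells, flagged as cytotoxic or low count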
# Active calls of the source: *; ? = inconclusive; . = no result given.
SMILES,SR-BI DiI-HDL act,MIN6 prolif,SR-BI DiI inh,HTR2A ag,Calb FLC,Insulin prom up
Cc1cc(/C=C(\C#N)C(=O)NCc2ccccc2)c(C)[nH]1,.,.,.,-3.6,.,.
CCCOc1ccc(NC(=O)C2CC(=O)N/C(=N/N=C(C)/C=C/c3ccc(N(C)C)cc3)S2)cc1 (configuration not stated),-82.2,-2.6,82.2*,2.3,-10.8,0.32
COc1ccc(CNC(=O)c2cc(=O)c3cc(C)cc(C)c3o2)cc1,5.7,-2.1,-5.7,3.1,-9.1,.
COC(=O)C[C@H]1C=C[C@H](NC(=O)Nc2ccccc2F)[C@@H](CO)O1,.,.,.,3.6,.,.
CCc1ccc(Cn2ncc3c(C(=O)O)cc(C)nc32)cc1,50.7,.,-50.6,4.8,.,.
Cc1nc(-n2[nH]c3c(c2=O)CCCC3)[nH]c(=O)c1Cc1ccccc1,9.5,-5.5,-9.5,-10.3,89.3*,.
CC(C)c1cc(-c2cc(-c3ccccc3)on2)nc(NC2CCCC2)n1,-75.3,-8.9,75.3*,-2.8,1.2,-0.3
O=C1NCCSC1c1ccccc1 (configuration not stated),5.5,1.0,-5.5,1.2,-8.7,.
CC1CCC(C(C)C)C(OC(=O)Cn2c(-c3ccccc3)[n+](C)c3ccccc32)C1 (configuration not stated),33.7,0.0,-33.6,2.1,17.0,?
COCCNc1nc(-c2ccc(Cl)cc2C)c2sccc2n1,.,.,.,-4.2,.,.
Cc1nn(-c2ccccc2)c(N2CCCC2)c1/C=N/NC(=O)c1cccc(S(=O)(=O)Nc2ccc(Cl)cc2)c1,-77.0,0.0,77.0*,-3.0,3.2,-0.12
CC(=O)c1sc(NC(=O)CCS(=O)(=O)c2ccc(F)cc2)nc1C,.,.,.,6.4,.,.
CC1CCC(=C(C#N)c2nc(-c3cc4ccccc4oc3=O)cs2)CC1 (configuration not stated),-76.1,-4.6,76.1*,-3.0,51.1,-0.74
O=C1/C(=C\c2cc([N+](=O)[O-])ccc2O)SC(=S)N1Cc1ccc(Cl)cc1,-10.1,.,10.1,-8.4,85.5*,.
COc1ccc(C)cc1NC(=O)C(Sc1nnnn1C)c1ccccc1 (configuration not stated),-6.8,3.2,6.8,3.6,95.2*,-0.11
COc1ccc(N/C=C/C(=O)c2ccc(OC)c(OC)c2)cc1,-50.2,-2.0,50.2,4.3,4.1,0.4
Cc1sc2ncnc(N3CCC(C(=O)NNC(=O)COc4ccc(Br)cc4)CC3)c2c1C,-81.0,-5.8,81.0*,6.1,33.8,.
N#Cc1c(NC(=O)CN2CCN(C(=O)c3ccco3)CC2)sc2c1CCCCC2,-82.6,0.7,82.6*,-2.9,1.0,-0.49
CCCCNC(=O)c1nc(-c2ccccc2)oc1-c1ccc(Cl)cc1,.,.,.,-0.3,.,.
CCCCCCC1CC(=CN(C)C)C(=O)O1 (configuration not stated),.,.,.,-2.5,.,.
C[C@@H]1CN([C@@H](C)CO)C(=O)CCCn2nncc2CO[C@H]1CN(C)S(C)(=O)=O,.,.,.,2.7,.,.
CC(C)(C)OC(=O)N[C@H]1C=C[C@@H](OC(=O)CC(=O)OCC(F)(F)F)C1,-5.6,.,5.6,-2.0,.,.
CN1C(=O)CC(N2CCN(Cc3ccc(Cl)cc3)CC2)C1=O (configuration not stated),40.6,-2.1,-40.6,3.8,-2.4,3.88*
O=C(COC(=O)CCC(=O)c1cccs1)Nc1cccc(F)c1,2.9,1.2,-2.9,2.9,.,.
Cc1ccc(-c2csc3ncnc(Oc4cccc5ccc(C)nc45)c23)cc1,-20.8,-6.1,20.8,-1.8,?,-0.3
SMILES,SR-BI DiI-HDL act,MIN6 prolif,SR-BI DiI inh,HTR2A ag,Calb FLC,Insulin prom up
Cc1cc(C)cc(OCC(=O)Nc2ccc(N3CCCC3)cc2)c1,-74.6,0.5,74.6*,-5.5,-19.1,-0.13
Cn1c(SCCN2CCCC2)nnc1C1CCN(S(=O)(=O)c2cccc(F)c2)CC1,.,-1.9,.,3.9,-7.8,.
Cc1oc(-c2ccccc2F)nc1CS(=O)CC(=O)NC1CCCC1 (configuration not stated),-85.1,0.2,85.1*,8.7,-0.7,.
CN1C(=O)/C(=C\C(=O)c2cccs2)c2ccccc21,-1.0,-5.1,1.0,-0.9,97.3*,0.54
O=C(O)CN1C(=O)/C(=C\c2cc([N+](=O)[O-])ccc2OCc2ccccc2Cl)SC1=S,.,-4.0,.,-4.9,18.2,.
CN(C)/C=C(/C#N)C(=O)c1cccc(Oc2ccc(C(C)(C)C)cc2)c1,-71.3,-3.1,71.3*,-2.4,3.7,-0.2
O=C1CCCN1CCCN=c1c([N+](=O)[O-])nn(-c2ccc(Cl)cc2)n1O,6.7,.,-6.7,-3.8,84.7*,-2.24
O=C(Nc1ccc(N2CCOCC2)cc1)c1cccc(S(=O)(=O)N2CCCCC2)c1,-80.5,-3.1,80.5*,1.1,-0.7,0.88
COc1ccc(N(C)S(=O)(=O)c2cccc(C(=O)OCC(=O)Nc3cc(C)ccc3OC)c2)cc1,.,.,.,10.1,.,.
O=C(CSc1nnc(NC(=O)C2CC2)s1)Nc1ccc(F)cc1F,11.5,-3.8,-11.5,0.2,10.4,.
Cc1c(CCOC(=O)C23CC4(C)CC(C)(CC(C)(C4)C2)C3)sc[n+]1CC(=O)c1ccccc1,52.0,-5.5,-52.0,-7.2,112.8*,-1.87
CC(C)(C)c1ccc(-c2cn(-c3ccc(Br)cc3)c3[n+]2CCCS3)cc1,-22.4,.,22.4,1.3,102.3*,?
COC(=O)c1c(-c2cccnc2)csc1NC(=O)c1ccc2c(c1)OCO2,-16.1,-5.1,16.1,3.0,9.9,.
Cc1ccc(N(CC(=O)NC2CCCCC2)C(=O)Cn2nnc(-c3ccc(C)o3)n2)cc1,28.0,0.8,-28.0,1.9,1.0,.
Cc1ccc(-n2ncc(Br)c(Br)c2=O)cc1,11.4,.,-11.4,-2.0,96.6*,-4.97
CCOC(=O)c1c(C)[nH]c(C(=O)N/N=C/c2cc([N+](=O)[O-])ccc2O)c1C,-85.8,-3.3,85.8*,-0.9,1.6,.
O=C(NCc1ccccc1C(F)(F)F)c1cccc2c1C(=O)c1ccc(N3CCCCC3)cc1S2(=O)=O,7.4,-2.4,-7.4,6.4,.,.
O=C1c2cccc3cccc(c23)C(=O)N1CCN1CCN(C(=S)Nc2ccccc2)CC1,-71.7,-0.5,71.7*,6.6,6.6,-0.77
CC(C)(C)OC(=O)Nc1ccccc1-n1nnnc1C(C(=O)c1ccc(F)cc1)N1CCN(c2ccccn2)CC1 (configuration not stated),.,.,.,-1.2,.,.
